Measured values pooled from the literature.
Protocols differ between the studies behind these lines.
Target: 3-phosphoinositide-dependent protein kinase 1 (PDPK1, Homo sapiens, UniProt O15530)
Sequence (O15530 1-556, as in one of the studies): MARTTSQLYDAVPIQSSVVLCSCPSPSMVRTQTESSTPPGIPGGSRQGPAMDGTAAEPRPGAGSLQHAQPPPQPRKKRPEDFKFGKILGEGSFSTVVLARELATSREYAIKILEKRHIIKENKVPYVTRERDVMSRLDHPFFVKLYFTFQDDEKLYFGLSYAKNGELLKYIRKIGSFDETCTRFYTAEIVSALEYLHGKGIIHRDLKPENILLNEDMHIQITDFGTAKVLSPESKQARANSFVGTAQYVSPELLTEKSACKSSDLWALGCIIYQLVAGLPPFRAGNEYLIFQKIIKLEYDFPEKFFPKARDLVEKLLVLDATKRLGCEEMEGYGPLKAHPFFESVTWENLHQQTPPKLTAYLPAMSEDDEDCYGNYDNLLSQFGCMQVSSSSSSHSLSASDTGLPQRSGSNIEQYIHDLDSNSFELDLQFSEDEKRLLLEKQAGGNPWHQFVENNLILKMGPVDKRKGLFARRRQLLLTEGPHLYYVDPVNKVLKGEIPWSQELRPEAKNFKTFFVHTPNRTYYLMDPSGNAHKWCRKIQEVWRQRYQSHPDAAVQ

The inhibition of `C#Cc1n[nH]c2c(-c3cn([C@@H](C)c4ccccc4)c(=O)[nH]c3=O)cc(F)cc12` is reported as 4% (enzyme activity, inhibitor; 0.1 µM).
`Cn1cc(-c2cc(F)cc(N3CCn4c(cc5c4CCCC5)C3=O)c2CO)cc(Nc2ccc(N3CCN(C4COC4)CC3)cn2)c1=O` has an inhibition of 1% (enzyme activity, inhibitor; 0.1 µM).
With `COc1ncccc1-c1cnn2ccc(N3CCN(C(=O)OC(C)C)CC3)nc12` the remaining binding was 82% (binding, competition with immobilised ligand; 1 µM).
With `C#Cc1n[nH]c2c(-c3cn([C@@H](C)c4ccccn4)c(=O)[nH]c3=O)cc(F)cc12` the inhibition was 4.7% (enzyme activity, inhibitor; 0.1 µM).
`O=c1[nH]c2ccccc2n1C1CCN(Cc2ccc(-c3[nH]c4cc5ncnc5cc4nc3-c3ccccc3)cc2)CC1` has a remaining signal of 107% (cell-free assay; 0.5 µM).
The remaining binding of `Cn1cncc1[C@@](O)(COc1ccc(C#N)cc1-c1ccc(OC(F)(F)F)cc1)c1ccc(C#N)cc1` is reported as 96% (cell-free assay, competition with immobilised ligand; 1 µM).
With `Cc1nn(C)cc1-c1nc2c(N3CCN(Cc4ccc(Cl)cc4)CC3)c(Cl)cnc2[nH]1` the remaining binding was 100% (binding, competition with immobilised ligand; 1 µM).
`CC(C)(C)c1cc(C=C(C#N)C#N)cc(Br)c1O` gave a remaining activity of 102% (enzyme activity, inhibitor; 0.5 µM).
`Nc1ncc(-c2nc(N3CCOCC3)nc(N3CCOCC3)n2)c(C(F)F)n1` gave a remaining binding of 83% (binding, competition with immobilised ligand; 10 µM).
